Converted amounts (≈) assume the structure as drawn. The source made the active and inactive calls. The calls are words filed in the database; no cut-off is given here.
What was measured:
Liver microsomes [1] = assay: Intrinsic clearance in human liver microsomes assessed per ug of protein; format: ADME, Microsome
[2] = target: Sodium channel protein type 9 subunit alpha (Homo sapiens, UniProt Q15858); assay: Inhibition of human NaV1.7 expressed in HEK293 cells by whole-cell voltage clamp assay; format: cell-based
Sequence of Sodium channel protein type 9 subunit alpha (Q15858 whole entry): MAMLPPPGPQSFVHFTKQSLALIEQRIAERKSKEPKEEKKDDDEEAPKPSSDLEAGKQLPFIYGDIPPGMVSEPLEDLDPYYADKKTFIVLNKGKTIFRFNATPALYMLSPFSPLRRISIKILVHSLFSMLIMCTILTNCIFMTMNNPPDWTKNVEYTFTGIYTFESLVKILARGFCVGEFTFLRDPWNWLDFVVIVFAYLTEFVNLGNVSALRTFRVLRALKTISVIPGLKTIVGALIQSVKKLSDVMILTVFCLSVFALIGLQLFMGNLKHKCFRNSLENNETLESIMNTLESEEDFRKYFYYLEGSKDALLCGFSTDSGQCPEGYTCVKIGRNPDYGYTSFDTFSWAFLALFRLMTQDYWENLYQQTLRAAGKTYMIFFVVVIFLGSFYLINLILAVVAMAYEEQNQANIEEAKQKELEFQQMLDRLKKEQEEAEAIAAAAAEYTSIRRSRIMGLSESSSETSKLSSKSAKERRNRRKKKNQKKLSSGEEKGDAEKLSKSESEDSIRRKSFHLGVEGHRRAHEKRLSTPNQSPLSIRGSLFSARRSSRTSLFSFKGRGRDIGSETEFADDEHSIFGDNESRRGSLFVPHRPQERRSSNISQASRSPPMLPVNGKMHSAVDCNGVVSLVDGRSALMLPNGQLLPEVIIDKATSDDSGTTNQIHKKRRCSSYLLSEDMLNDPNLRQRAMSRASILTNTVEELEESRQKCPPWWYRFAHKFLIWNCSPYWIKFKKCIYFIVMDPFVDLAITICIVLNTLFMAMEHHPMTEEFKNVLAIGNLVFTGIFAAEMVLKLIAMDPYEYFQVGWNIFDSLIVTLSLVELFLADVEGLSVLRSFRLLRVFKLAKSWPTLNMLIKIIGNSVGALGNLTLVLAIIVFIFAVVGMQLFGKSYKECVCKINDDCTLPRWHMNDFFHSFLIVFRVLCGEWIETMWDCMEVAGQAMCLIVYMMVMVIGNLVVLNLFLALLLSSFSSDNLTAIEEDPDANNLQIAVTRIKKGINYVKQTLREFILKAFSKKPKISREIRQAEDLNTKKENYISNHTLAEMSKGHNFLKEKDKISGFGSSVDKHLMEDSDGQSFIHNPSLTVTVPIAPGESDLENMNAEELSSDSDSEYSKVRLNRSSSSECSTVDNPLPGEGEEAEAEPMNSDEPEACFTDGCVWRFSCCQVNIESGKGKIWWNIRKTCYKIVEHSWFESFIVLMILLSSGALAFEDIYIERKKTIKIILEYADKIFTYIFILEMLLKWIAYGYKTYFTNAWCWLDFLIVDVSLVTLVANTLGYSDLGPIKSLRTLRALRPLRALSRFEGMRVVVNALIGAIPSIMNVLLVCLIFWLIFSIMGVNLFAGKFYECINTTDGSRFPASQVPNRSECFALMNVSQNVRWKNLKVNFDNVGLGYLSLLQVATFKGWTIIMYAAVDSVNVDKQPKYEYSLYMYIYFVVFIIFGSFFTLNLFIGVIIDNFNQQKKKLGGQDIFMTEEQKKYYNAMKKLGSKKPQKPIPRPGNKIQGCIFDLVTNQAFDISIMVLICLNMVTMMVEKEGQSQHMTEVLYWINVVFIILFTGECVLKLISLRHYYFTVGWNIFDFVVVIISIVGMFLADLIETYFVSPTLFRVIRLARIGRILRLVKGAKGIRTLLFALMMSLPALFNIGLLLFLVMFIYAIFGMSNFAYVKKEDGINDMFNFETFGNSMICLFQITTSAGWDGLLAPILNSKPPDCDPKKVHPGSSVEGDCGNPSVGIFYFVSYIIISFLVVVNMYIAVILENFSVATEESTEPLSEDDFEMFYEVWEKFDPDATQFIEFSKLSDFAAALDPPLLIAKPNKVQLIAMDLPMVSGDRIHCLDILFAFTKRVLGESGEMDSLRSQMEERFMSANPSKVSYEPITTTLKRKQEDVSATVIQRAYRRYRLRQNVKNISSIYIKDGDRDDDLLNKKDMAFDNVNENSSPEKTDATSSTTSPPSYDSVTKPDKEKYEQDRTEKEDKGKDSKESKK
Procedure, shortened: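 Human NaV1.7 α-subunit stably expressed in HEK293 cells. Currents were recorded by perforated whole-cell automated planar patch clamp (IonWorks Quattro) in D-PBS external solution with 5.5 mM glucose. Cells were held at −65 mV, and a train of eight 30 ms steps to −20 mV at 3 Hz was applied. Half-log serial dilutions were made in DMSO, giving 0.3% DMSO in the recording solution.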

Liver microsomes [3] = assay: Intrinsic clearance in rat liver microsomes assessed per ug of protein; format: ADME, Microsome
[4] = target: Sodium channel protein type 5 subunit alpha (Homo sapiens, UniProt Q14524); assay: Inhibition of human NaV1.5 expressed in CHO cells by IonWorks assay; format: cell-based
Sequence of Sodium channel protein type 5 subunit alpha (Q14524 whole entry): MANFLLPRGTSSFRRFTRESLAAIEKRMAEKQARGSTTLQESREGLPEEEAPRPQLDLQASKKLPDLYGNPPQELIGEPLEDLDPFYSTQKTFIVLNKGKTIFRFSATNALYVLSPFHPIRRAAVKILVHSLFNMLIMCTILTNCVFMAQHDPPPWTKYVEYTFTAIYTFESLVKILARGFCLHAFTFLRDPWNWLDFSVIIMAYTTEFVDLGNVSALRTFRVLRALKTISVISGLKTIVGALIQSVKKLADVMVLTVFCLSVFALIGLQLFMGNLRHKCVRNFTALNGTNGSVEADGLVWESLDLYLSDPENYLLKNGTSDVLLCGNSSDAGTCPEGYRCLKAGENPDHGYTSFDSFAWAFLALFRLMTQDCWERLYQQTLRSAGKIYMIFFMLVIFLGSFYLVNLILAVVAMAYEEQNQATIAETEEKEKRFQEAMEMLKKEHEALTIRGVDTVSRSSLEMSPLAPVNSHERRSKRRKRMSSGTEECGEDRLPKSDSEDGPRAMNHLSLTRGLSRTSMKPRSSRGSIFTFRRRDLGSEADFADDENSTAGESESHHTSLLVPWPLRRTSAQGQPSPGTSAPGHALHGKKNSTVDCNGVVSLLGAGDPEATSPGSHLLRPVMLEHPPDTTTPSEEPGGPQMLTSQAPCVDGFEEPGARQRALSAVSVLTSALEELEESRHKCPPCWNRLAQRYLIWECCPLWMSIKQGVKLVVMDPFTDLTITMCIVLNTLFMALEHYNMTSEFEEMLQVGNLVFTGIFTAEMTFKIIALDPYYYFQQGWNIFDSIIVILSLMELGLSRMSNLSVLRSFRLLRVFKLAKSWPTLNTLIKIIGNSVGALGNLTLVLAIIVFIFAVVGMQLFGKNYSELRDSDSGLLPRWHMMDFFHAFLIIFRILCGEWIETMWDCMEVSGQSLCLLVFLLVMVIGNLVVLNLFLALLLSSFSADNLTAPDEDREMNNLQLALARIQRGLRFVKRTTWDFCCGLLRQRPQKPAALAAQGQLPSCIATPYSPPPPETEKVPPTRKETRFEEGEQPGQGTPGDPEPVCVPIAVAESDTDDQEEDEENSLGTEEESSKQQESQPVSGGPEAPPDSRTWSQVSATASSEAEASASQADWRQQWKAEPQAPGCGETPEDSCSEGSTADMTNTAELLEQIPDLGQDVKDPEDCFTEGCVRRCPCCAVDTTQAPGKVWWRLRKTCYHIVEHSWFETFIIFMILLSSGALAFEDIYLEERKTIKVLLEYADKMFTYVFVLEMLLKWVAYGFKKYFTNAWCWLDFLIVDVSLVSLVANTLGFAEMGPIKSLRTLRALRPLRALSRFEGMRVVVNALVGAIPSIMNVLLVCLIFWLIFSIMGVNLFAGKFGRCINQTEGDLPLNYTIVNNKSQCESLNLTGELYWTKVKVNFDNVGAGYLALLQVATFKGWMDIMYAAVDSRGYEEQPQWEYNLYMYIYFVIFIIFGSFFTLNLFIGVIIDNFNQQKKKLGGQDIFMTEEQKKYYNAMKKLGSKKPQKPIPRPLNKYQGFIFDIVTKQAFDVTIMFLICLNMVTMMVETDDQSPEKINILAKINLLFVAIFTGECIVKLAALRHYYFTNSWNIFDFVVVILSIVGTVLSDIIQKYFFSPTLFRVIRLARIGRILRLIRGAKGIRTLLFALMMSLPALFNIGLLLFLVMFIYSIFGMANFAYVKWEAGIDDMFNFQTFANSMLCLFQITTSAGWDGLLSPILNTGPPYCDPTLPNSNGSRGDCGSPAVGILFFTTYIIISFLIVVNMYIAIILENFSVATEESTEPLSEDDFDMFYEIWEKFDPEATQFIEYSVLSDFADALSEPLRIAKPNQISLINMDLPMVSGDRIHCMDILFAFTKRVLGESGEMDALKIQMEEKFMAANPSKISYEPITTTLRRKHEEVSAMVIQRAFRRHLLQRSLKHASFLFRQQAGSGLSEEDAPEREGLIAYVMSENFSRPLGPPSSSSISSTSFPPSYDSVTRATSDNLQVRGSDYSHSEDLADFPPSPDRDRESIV

[5] = Solubility of the compound; format: physicochemical
[6] = target: Voltage-gated inwardly rectifying potassium channel KCNH2 (Homo sapiens, UniProt Q12809); assay: Inhibition of human ERG expressed in CHO cells by IonWorks HT assay; format: cell-based
Sequence of Voltage-gated inwardly rectifying potassium channel KCNH2 (Q12809 whole entry): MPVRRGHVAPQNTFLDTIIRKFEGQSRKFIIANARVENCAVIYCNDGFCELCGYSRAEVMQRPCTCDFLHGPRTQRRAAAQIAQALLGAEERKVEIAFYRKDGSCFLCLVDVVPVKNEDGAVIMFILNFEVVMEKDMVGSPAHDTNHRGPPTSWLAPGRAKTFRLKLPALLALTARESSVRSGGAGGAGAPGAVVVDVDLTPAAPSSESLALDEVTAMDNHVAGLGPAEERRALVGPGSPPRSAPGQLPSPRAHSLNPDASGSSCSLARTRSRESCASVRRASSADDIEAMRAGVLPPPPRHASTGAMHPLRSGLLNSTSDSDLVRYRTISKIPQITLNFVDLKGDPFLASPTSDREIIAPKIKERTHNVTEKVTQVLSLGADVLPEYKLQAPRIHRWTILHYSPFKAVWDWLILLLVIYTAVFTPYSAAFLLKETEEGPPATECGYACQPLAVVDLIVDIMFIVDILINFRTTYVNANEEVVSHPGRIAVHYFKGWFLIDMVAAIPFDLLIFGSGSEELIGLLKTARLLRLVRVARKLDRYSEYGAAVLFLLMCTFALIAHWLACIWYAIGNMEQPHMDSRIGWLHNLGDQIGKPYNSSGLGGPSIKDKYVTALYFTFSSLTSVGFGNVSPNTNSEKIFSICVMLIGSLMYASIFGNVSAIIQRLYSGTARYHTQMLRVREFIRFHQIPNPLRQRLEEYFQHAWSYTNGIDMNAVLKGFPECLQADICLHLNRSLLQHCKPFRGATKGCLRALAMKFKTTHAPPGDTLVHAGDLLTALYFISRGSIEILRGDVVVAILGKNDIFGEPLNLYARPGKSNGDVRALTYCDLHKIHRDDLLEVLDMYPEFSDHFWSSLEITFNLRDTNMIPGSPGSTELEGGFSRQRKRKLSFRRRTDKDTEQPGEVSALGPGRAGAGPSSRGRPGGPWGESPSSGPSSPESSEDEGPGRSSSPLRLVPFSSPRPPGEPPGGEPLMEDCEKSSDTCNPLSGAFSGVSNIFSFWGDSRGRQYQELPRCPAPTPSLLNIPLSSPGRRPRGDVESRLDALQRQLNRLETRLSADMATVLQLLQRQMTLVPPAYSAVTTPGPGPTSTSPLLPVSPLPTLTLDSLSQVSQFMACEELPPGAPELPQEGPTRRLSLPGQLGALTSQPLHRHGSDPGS

[7] = target: T1, Growth hormone secretagogue receptor type 1 (Homo sapiens, UniProt Q92847); assay: Displacement of [125I]ghrelin from GHS receptor at 10 uM
[8] = Tmax in Sprague-Dawley rat at 10 umol/kg, po; format: ADME, organism-based; conditions: in vivo
Procedure, shortened: (§1)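 Rat pharmacokinetics used fasted male Sprague–Dawley rats, three animals per administration route per compound. The intravenous dose was 3 µmol/kg, with a separate oral arm.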

Rattus norvegicus [9] = assay: Dose normalized AUC in Sprague-Dawley rat at 10 umol/kg, po; format: ADME, organism-based; conditions: in vivo; procedure, shortened: as §1
Rattus norvegicus [10] = assay: Dose normalized AUC in Sprague-Dawley rat at 3 umol/kg, iv; format: ADME, organism-based; conditions: in vivo; procedure, shortened: as §1
[11] = Half life in Sprague-Dawley rat at 3 umol/kg, iv; format: ADME, organism-based; conditions: in vivo; procedure, shortened: as §1
[12] = Clearance in Sprague-Dawley rat at 3 umol/kg, iv; format: ADME, organism-based; conditions: in vivo; procedure, shortened: as §1
[13] = Volume of distribution at steady state in Sprague-Dawley rat at 3 umol/kg, iv; format: ADME, organism-based; conditions: in vivo, read-out: Vdss; procedure, shortened: as §1
[14] = target: T2, Alpha-2B adrenergic receptor (Homo sapiens) (UniProt P18089); assay: Displacement of [3H]rauwolscine from adrenergic alpha2B receptor at 10 uM
T2 sequence (whole entry): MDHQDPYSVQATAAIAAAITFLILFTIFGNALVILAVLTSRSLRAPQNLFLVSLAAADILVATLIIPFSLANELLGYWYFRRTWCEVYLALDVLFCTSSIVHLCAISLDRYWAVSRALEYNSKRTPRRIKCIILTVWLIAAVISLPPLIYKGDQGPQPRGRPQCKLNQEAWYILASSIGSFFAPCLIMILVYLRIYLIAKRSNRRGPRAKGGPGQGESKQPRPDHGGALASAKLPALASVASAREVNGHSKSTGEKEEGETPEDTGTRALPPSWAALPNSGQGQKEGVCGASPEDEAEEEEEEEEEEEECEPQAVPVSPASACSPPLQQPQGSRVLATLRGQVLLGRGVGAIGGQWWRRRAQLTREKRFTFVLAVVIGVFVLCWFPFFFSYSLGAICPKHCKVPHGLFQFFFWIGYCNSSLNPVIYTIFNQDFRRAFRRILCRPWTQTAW

[15] = target: T3, 5-hydroxytryptamine receptor 1A (Homo sapiens) (UniProt P08908); assay: Activity at 5HT1A receptor
T3 sequence (whole entry): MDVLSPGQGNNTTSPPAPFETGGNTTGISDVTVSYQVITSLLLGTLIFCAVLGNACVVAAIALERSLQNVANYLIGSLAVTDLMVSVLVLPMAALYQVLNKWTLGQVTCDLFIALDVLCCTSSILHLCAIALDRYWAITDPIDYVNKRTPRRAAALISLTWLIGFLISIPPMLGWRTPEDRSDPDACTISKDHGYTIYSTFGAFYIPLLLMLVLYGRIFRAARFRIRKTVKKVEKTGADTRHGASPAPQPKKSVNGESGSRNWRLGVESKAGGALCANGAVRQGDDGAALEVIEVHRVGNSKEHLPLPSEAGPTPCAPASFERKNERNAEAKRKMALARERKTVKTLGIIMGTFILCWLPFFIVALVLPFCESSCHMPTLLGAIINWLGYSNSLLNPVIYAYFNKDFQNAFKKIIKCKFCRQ

[16] = target: T4, Sodium-dependent dopamine transporter (Homo sapiens, UniProt Q01959); assay: Displacement of [125I]RTI-55 from DAT
[17] = target: 5-hydroxytryptamine receptor 1B (Homo sapiens) (UniProt P28222); assay: Activity at 5HT1B receptor
[18] = target: Serotonin (5-HT) receptor (Homo sapiens) (UniProt P30939+P41595+Q13639+P28222+P46098+P08908+P28221+P28223+P28335+P28566+P34969+P50406+P47898+A5X5Y0+O95264+Q70Z44+Q8WXA8); assay: Activity at 5HT receptor; format: protein assay
[19] = Cmax in Sprague-Dawley rat at 10 umol/kg, po; format: ADME, organism-based; design: dose 10 umol/kg, route oral; conditions: in vivo; procedure, shortened: as §1
[20] = Half life in Sprague-Dawley rat at 10 umol/kg, po; format: ADME, organism-based; conditions: in vivo; procedure, shortened: as §1
[21] = target: T4, Sodium-dependent dopamine transporter; assay: Displacement of [125I]RTI-55 from DAT at 10 uM
[22] = target: T1, Growth hormone secretagogue receptor type 1; assay: Displacement of [125I]ghrelin from GHS receptor
[23] = Oral bioavailability in Sprague-Dawley rat at 10 umol/kg; format: ADME, organism-based; conditions: in vivo; procedure, shortened: as §1

SMILES | CLint (Liver microsomes [1]) [µL/min/mg] | IC50 [2] [µM] | CLint (Liver microsomes [3]) [µL/min/mg] | IC50 [4] [µM] | solubility [5] [µM] | IC50 [6] [µM] | further results
CC(O)c1ccc(-c2cccc3c2C[C@H](NC(=O)c2ccc(OCCOCC(F)(F)F)nc2)CO3)cn1 (some centres undefined) | 12 | 0.794 | < 10 | 10 | 18 (≈ 9.32 µg/mL) |  | 
O=C(N[C@@H]1COc2cccc(-c3ccc(CO)nc3)c2C1)c1ccc(OCCOCC(F)(F)F)nc1 | 11 | 0.158 | < 10 | 7.94 | 54 (≈ 27.2 µg/mL) | 15.8 | 
COc1cnc(-c2cccc3c2C[C@@H](NC(=O)c2ccc(COCC(F)(F)F)nc2)CO3)cn1 | 16 | > 10 | 21 |  |  |  | 
CN1CCN(c2cccc3c2C[C@H](NC(=O)c2ccc(OCCC(F)(F)F)nc2)CO3)CC1 | < 10 | 0.631 | < 10 | 5.01 | 379 (≈ 176 µg/mL) | 12.6 | 
O=C(N[C@@H]1COc2cccc(-c3ccc(CO)nc3)c2C1)c1ccc(OCC(F)(F)F)nc1 | 10 | 0.158 | < 10 | 6.31 | 58 (≈ 26.6 µg/mL) | 10 | inhibition [7]: 98%; Tmax [8]: 1.5 h; AUC/dose (Rattus norvegicus [9]): 0.27 kg·h/L; AUC/dose (Rattus norvegicus [10]): 0.4 kg·h/L; half-life [11]: 3.8 h; clearance [12]: 42.2 mL/min/kg; Vd [13]: 11 L/kg; inhibition [14]: 55%; Activity [15]: inactive; IC50 [16]: 2 µM; Activity [17]: inactive; Activity [18]: inactive; Cmax [19]: 380 nM; half-life [20]: 3.5 h; inhibition [21]: 80%; IC50 [22]: 0.2 µM; bioavailability [23]: 66.3%
O=C(N[C@@H]1COc2cccc(-c3ccnc(CO)c3)c2C1)c1ccc(OCC(F)(F)F)nc1 | 15 | 0.501 | < 10 | 6.31 | 17 (≈ 7.81 µg/mL) |  | Activity [18]: inactive
COc1cnc(-c2cccc3c2C[C@H](NC(=O)c2ccc(OCC(F)(F)F)nc2)CO3)cn1 | 14 | 0.126 | 14 | > 25.1 | < 1 | > 31.6 | 
COCCn1nc(C)c(C(=O)N[C@@H]2COc3cccc(-c4ccncc4)c3C2)n1 |  | 25.1 |  | > 31.6 | 306 (≈ 120 µg/mL) |  | 
COc1ncc(-c2cccc3c2C[C@H](NC(=O)c2ccc(OCCC(F)(F)F)nc2)CO3)cn1 | < 10 |  | < 10 | 3.98 | 3 (≈ 1.42 µg/mL) |  | 
O=C(N[C@@H]1COc2cccc(-c3cccnc3)c2C1)c1ccc(OC(F)(F)F)cc1 |  |  |  | 3.16 | 5 (≈ 2.07 µg/mL) |  | 
CN1CCN(c2cccc3c2C[C@H](NC(=O)c2ccc(OC(F)(F)F)cc2)CO3)CC1 | 2.5 | 2 | 18 | 2 | 27 (≈ 11.8 µg/mL) | 7.94 | 
Cc1ncc(-c2cccc3c2C[C@H](NC(=O)c2ccc(OCC(F)(F)F)nc2)CO3)cn1 | < 10 |  | < 10 | 5.01 | 6.5 (≈ 2.89 µg/mL) | 10 | 
O=C(N[C@@H]1COc2cccc(-c3ccncc3)c2C1)c1ccc(OC(F)(F)F)cc1 | 78 | 1 |  | 3.98 | 2 (≈ 0.829 µg/mL) | 2.51 | 
O=C(N[C@@H]1COc2cccc(-c3cccnc3)c2C1)c1ccc(OCC(F)(F)F)nc1 | 161 |  | 64 | 3.16 | 29 (≈ 12.5 µg/mL) |  | 

Source: ChEMBL document CHEMBL2069242, “Structure and activity relationship in the (S)-N-chroman-3-ylcarboxamide series of voltage-gated sodium channel blockers” (Bioorg Med Chem Lett, 2012)
